Measured values published in ChEMBL document CHEMBL4024746, “Nonpyrogenic Molecular Adjuvants Based on norAbu-Muramyldipeptide and norAbu-Glucosaminyl Muramyldipeptide: Synthesis, Molecular Mechanisms of Action, and Biological Activities in Vitro and in Vivo” (J Med Chem, 2017).
Calls of active or inactive are those of the source. The calls are words filed in the database; no cut-off is given here.

Assays:
Mus musculus [1] = test: Adjuvant activity in OspA immunized BALB/c mouse assessed as induction of total Ig antibody production administered id loaded in rOspA proteoliposomes measured 14 days after boost immunization by ELISA; format: functional
Procedure, shortened: (§1)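 Female BALB/c mice, 6−8 weeks, five per group, immunized id with His-tagged rOspA (endotoxin below 2.5 EU/mg) on metallochelation liposomes (EPC/POPG/DOGS-NTA-Ni/adjuvant 71:19:5:5), 20 μg rOspA per dose; boost 14 days after prime. Pooled sera taken 14 days post-boost, run in duplicate by ELISA on 100 ng/well tag-free rOspA, diluted 1:1000–1:32000; reported as mean OD490 ± SD at 1:8000.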

Oryctolagus cuniculus [2] = test: Toxicity in Chinchilla rabbit assessed as skin irritation at 100 nmol/kg, iv using micellar formulation measured up to 2 months post dose; format: organism-based; details: in vivo
Oryctolagus cuniculus [3] = test: Toxicity in Chinchilla rabbit assessed as weight loss at 100 nmol/kg, iv using micellar formulation measured up to 2 months post dose; format: organism-based; details: in vivo
Oryctolagus cuniculus [4] = test: Toxicity in New Zealand albino rabbit assessed as necrosis at site of application at 100 nmol/kg, sc using liposomal formulation measured up to 2 months post dose; format: organism-based; details: in vivo
Mus musculus [5] = test: Immuno-stimulatory activity in ICR mouse assessed as induction of GM-progenitor cell proliferation in serum at […], sc using liposomal formulation measured after 6 hrs; format: functional, organism-based
Procedure, shortened: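 Female ICR mice, 3 months old, four per group, given liposomal preparations sc at 100 nmol per dose in 200 μL. Serum collected 6 h later and added to cultured granulocyte–monocyte progenitors. GM-CFU colonies counted, with serum-free cells as baseline. Dunnett's test is used versus the infusion-solution control.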

Oryctolagus cuniculus [6] = test: Pyrogenic activity in Chinchilla rabbit assessed as change in maximum body temperature at 100 nmol/kg, iv using micellar foemulation measured at 30 mins time intervals; format: toxicity, organism-based; details: in vivo, 0.5 h
Procedure, shortened: (§2)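 Standard rabbit pyrogenicity test, three animals per group, iv or modified sc application of free (micellar) or liposomal formulations. Maximum temperature rise (+ΔTmax) summed per group; sum below 1.1 °C classed as nonpyrogenic. Temperature followed a further 24 h for delayed pyrogenicity.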

Oryctolagus cuniculus [7] = test: Pyrogenic activity in New Zealand albino rabbit assessed as change in maximum body temperature at 100 nmol/kg, sc using liposomal formulation measured at 30 mins time intervals for 9 to 24 hrs (reference value: 0.2 degC); format: toxicity, organism-based; details: in vivo; procedure, shortened: as §2
Mus musculus [8] = test: Adjuvant activity in OspA immunized BALB/c mouse assessed as induction of total IgG2a antibody production administered id loaded in rOspA proteoliposomes measured 14 days after boost immunization by ELISA; format: functional; procedure, shortened: as §1
Oryctolagus cuniculus [9] = test: Toxicity in New Zealand albino rabbit assessed as behavioral changes at 100 nmol/kg, sc using liposomal formulation measured up to 2 months post dose; format: organism-based; details: in vivo
[10] = target: T1, Nucleotide-binding oligomerization domain-containing protein 1 (Homo sapiens) (UniProt Q9Y239); test: Agonist activity at human NOD1 receptor expressed in HEK-Blue reporter cells at 10 uM after 48 hrs by SEAP reporter gene assay; format: cell-based
T1 sequence (whole entry): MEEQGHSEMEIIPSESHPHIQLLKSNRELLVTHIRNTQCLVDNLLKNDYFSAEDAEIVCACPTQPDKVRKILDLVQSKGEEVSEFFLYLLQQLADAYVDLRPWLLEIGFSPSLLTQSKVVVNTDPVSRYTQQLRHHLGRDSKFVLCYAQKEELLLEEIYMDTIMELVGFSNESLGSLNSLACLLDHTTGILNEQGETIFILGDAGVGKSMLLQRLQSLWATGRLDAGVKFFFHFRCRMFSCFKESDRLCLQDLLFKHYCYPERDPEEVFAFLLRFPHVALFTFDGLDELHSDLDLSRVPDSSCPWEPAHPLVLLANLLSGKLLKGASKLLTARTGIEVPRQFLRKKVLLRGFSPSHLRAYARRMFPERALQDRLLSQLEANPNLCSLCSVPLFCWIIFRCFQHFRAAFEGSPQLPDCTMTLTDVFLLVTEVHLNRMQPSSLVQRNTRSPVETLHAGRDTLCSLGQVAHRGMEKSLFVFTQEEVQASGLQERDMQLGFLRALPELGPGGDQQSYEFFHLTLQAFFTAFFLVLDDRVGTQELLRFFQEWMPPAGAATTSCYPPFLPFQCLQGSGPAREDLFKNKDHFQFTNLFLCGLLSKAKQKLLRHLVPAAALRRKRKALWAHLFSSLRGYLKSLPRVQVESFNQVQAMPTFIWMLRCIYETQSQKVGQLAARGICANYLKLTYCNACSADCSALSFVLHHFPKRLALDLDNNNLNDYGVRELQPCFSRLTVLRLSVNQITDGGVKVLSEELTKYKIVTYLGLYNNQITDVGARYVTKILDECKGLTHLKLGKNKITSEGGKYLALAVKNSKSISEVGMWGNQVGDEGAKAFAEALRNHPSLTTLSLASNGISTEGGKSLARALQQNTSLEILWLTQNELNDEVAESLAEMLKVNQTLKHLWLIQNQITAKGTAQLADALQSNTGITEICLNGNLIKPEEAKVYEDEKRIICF
Procedure, shortened: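 HEK293 cells cotransfected with human NOD1 and an NF-κB/AP-1-inducible SEAP reporter, exposed to compounds at 10 μM for 48 h. SEAP is read at 650 nm with QUANTI-Blue. Diaminopimelic acid derivatives serve as NOD1 positive controls. Dunnett's test is used versus untreated cells.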

[11] = target: Nucleotide-binding oligomerization domain-containing protein 2 (Homo sapiens) (UniProt Q9HC29); test: Agonist activity at human NOD2 receptor expressed in mouse Raw-Blue reporter cells at 10 uM after 48 hrs by SEAP reporter gene assay; format: cell-based
Procedure, shortened: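 RAW 264.7-derived RAW-Blue cells carrying an NF-κB/AP-1-inducible SEAP reporter, exposed to compounds at 10 μM for 48 h. Colorimetric SEAP read-out at 650 nm. MDP serves as positive control. ANOVA with Dunnett's test versus untreated cells and versus MDP.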

Mus musculus [12] = test: Toxicity in BALB/c mouse assessed as local reactions at site of drug application administered id loaded in rOspA proteoliposomes; details: in vivo, other
Procedure, shortened: (§3)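 Female BALB/c mice immunized id with rOspA metallochelation proteoliposomes carrying the adjuvant, prime and boost 14 days apart; injection sites inspected for irritation or local reactions.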

[13] = target: Nucleotide-binding oligomerization domain-containing protein 2 (Homo sapiens) (UniProt Q9HC29); test: Agonist activity at human NOD2 receptor expressed in mouse Raw-Blue reporter cells at 10 uM after 24 hrs in presence of GSK717 by SEAP reporter gene assay
[14] = target: Nucleotide-binding oligomerization domain-containing protein 2 (Homo sapiens) (UniProt Q9HC29); test: Agonist activity at human NOD2 receptor expressed in mouse Raw-Blue reporter cells at 10 uM after 48 hrs in presence of gefitinib by SEAP reporter gene assay; format: cell-based
[15] = target: NACHT, LRR and PYD domains-containing protein 3 (Homo sapiens, UniProt Q96P20); test: Agonist activity at NLRP3 in human […] cells assessed as induction of LPS-induced IL-1beta secretion by HEK-Blue reporter cell based assay
Procedure, shortened: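 THP1-Null cells stimulated with compounds; mature IL-1β released is detected with HEK-Blue IL-1β cells through SEAP reporter activity in the supernatant, read colorimetrically with QUANTI-Blue. ATP serves as positive standard. Untreated HEK-Blue IL-1β cells serve as negative control; comparison by ANOVA with Dunnett's test.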

Oryctolagus cuniculus [16] = test: Toxicity in New Zealand albino rabbit assessed as skin irritation at 100 nmol/kg, sc using liposomal formulation measured up to 2 months post dose; format: organism-based; details: in vivo
Mus musculus [17] = test: Toxicity in BALB/c mouse assessed as irritation at site of drug application administered id loaded in rOspA proteoliposomes; details: in vivo, other; procedure, shortened: as §3
Oryctolagus cuniculus [18] = test: Toxicity in Chinchilla rabbit assessed as necrosis at site of application at 100 nmol/kg, iv using micellar formulation measured up to 2 months post dose; format: organism-based; details: in vivo
Oryctolagus cuniculus [19] = test: Toxicity in New Zealand albino rabbit assessed as weight loss at 100 nmol/kg, sc using liposomal formulation measured up to 2 months post dose; format: organism-based; details: in vivo
Oryctolagus cuniculus [20] = test: Toxicity in Chinchilla rabbit assessed as behavioral changes at 100 nmol/kg, iv using micellar formulation measured up to 2 months post dose; format: organism-based; details: in vivo
Mus musculus [21] = test: Adjuvant activity in OspA immunized BALB/c mouse assessed as induction of total IgG1 antibody production administered id loaded in rOspA proteoliposomes measured 14 days after boost immunization by ELISA; format: functional; procedure, shortened: as §1
Oryctolagus cuniculus [22] = test: Pyrogenic activity in New Zealand albino rabbit assessed as change in maximum body temperature at 25 ug/kg, sc using liposomal formulation measured at 30 mins time intervals for 9 to 24 hrs (reference value: 0.2 degC); format: organism-based; details: in vivo, 0.025 mg/kg
[23] = Solubility of the compound in DMSO; format: physicochemical
[24] = Solubility of the compound in ethanol; format: physicochemical
[25] = Solubility of the compound in PBS; format: physicochemical; details: buffer

Chain of Nucleotide-binding oligomerization domain-containing protein 2 (Homo sapiens) (Q9HC29 whole entry, the tested form may be a part): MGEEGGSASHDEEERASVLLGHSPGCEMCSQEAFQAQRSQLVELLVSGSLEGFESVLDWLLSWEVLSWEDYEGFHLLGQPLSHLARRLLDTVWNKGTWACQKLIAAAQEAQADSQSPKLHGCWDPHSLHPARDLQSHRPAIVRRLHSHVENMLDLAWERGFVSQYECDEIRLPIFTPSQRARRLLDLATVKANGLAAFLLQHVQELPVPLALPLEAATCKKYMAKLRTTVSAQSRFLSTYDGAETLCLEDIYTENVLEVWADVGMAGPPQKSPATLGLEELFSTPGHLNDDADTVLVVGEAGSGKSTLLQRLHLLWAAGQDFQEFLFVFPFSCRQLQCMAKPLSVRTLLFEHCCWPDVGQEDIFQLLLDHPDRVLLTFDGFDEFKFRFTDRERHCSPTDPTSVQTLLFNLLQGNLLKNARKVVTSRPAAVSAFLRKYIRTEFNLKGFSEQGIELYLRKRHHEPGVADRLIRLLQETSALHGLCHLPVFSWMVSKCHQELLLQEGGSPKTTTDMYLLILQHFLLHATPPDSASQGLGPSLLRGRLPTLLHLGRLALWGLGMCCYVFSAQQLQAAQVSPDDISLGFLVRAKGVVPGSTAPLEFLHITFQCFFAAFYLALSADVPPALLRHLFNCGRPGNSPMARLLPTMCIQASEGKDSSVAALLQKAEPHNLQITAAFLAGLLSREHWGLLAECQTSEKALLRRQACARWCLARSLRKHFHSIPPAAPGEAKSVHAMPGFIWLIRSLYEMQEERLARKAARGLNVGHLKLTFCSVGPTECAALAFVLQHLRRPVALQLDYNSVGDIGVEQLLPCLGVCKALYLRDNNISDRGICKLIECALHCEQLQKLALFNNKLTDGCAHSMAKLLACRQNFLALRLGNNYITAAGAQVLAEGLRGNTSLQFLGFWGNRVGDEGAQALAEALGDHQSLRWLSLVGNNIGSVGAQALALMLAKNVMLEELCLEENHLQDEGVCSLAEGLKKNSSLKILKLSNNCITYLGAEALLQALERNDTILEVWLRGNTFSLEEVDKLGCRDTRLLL
Chain of NACHT, LRR and PYD domains-containing protein 3 (Q96P20 whole entry, the tested form may be a part): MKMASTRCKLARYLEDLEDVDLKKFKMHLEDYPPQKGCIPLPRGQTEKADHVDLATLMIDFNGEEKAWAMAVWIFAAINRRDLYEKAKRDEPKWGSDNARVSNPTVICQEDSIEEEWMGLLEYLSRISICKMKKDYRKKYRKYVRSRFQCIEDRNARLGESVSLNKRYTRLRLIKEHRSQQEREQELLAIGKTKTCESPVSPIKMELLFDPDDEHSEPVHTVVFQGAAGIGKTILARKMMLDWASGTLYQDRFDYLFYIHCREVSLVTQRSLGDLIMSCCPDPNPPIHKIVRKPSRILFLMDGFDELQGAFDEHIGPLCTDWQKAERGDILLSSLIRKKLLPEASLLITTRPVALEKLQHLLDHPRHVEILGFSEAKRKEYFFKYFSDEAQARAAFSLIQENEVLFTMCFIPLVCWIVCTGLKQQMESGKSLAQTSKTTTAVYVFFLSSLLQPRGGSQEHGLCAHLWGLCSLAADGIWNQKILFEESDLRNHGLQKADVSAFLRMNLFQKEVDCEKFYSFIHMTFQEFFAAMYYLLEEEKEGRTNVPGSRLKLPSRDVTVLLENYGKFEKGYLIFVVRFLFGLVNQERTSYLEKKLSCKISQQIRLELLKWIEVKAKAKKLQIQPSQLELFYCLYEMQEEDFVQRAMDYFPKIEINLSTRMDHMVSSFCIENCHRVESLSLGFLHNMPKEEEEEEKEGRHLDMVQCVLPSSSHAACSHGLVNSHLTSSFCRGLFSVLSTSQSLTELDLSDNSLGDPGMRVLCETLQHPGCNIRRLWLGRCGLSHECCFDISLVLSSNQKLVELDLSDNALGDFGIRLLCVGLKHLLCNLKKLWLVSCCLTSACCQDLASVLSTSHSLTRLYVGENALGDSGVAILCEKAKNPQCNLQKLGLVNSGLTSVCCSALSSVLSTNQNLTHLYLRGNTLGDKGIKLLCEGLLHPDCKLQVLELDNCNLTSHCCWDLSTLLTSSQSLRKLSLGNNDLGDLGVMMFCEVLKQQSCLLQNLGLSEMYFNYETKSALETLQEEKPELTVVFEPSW

Row | Activity [10] | Activity [11] | Activity [13] | Activity [14] | Activity [15] | SMILES | Activity (Mus musculus [1]) | Activity (Oryctolagus cuniculus [2]) | Activity (Oryctolagus cuniculus [3]) | Activity (Oryctolagus cuniculus [4]) | Activity (Mus musculus [5]) | deltaT (Oryctolagus cuniculus [6]) [°C] | deltaT (Oryctolagus cuniculus [7]) [°C] | Activity (Oryctolagus cuniculus [9]) | Activity (Mus musculus [12]) | Activity (Oryctolagus cuniculus [16]) | Activity (Mus musculus [17]) | Activity (Oryctolagus cuniculus [18]) | Activity (Oryctolagus cuniculus [19]) | Activity (Oryctolagus cuniculus [20]) | Activity (Mus musculus [21]) | further results
1 | inactive | Active | inactive | inactive | Active | CCCCCCCCCCCCCCC(CCCCCCCCCCCCCC)C(=O)NCCCC[C@H](NC(=O)CC[C@@H](NC(=O)[C@H](CC)NC(=O)CO[C@H]1[C@H](O)[C@@H](CO)OC(O)[C@@H]1NC(C)=O)C(N)=O)C(=O)O (some centres not stated) | Active | Non-Toxic | Non-Toxic | Non-Toxic | Active | 0.7 | 0.6 | Non-Toxic | Non-Toxic | Non-Toxic | Non-Toxic | Non-Toxic | Non-Toxic | Non-Toxic | Active | Activity (Mus musculus [8]): Active
2 | inactive | Active | inactive | inactive | Active | CC(=O)N[C@H]1C(O)O[C@H](CO)[C@@H](O)[C@@H]1O[C@H](C)C(=O)N[C@@H](C)C(=O)N[C@H](CCC(=O)O)C(N)=O (some centres not stated) [MURAMYL DIPEPTIDE] | Active | – | – | – | Active | 2.9 | – | – | Non-Toxic | – | Non-Toxic | – | – | – | Active | deltaT (Oryctolagus cuniculus [22]): 2.7 °C
3 | inactive | Active | inactive | inactive | Active | CCCCCCCCCCCCCCC(CCCCCCCCCCCCCC)C(=O)N[C@H]1[C@H](O[C@H]2[C@H](OCC(=O)N[C@@H](CC)C(=O)N[C@H](CCC(=O)O)C(N)=O)[C@@H](NC(C)=O)C(O)O[C@@H]2CO)O[C@H](CO)[C@@H](O)[C@@H]1O (some centres not stated) | – | Non-Toxic | Non-Toxic | Non-Toxic | inactive | 0.7 | 0.5 | Non-Toxic | – | Non-Toxic | – | Non-Toxic | Non-Toxic | Non-Toxic | – | solubility [23]: Soluble; solubility [24]: Insoluble; solubility [25]: Soluble
